Measurements taken from ChEMBL document CHEMBL1136453, “New classes of antibacterial oxazolidinones with C-5, methylene O-linked heterocyclic side chains” (2003).
≈ marks a conversion by molar mass, not a printed value.

What was measured:
Staphylococcus aureus [1] = test: In vitro minimum inhibitory concentration against coagulase negative Staphylococcus aureus methicillin resistant (CNSMR); type: functional
Staphylococcus aureus [2] = test: In vitro minimum inhibitory concentration against Staphylococcus aureus MRQR; type: functional
Staphylococcus aureus [3] = test: In vitro minimum inhibitory concentration against Staphylococcus aureus Oxford; type: functional; conditions: Staphylococcus aureus; read-out: MIC
Streptococcus pyogenes = test: In vitro minimum inhibitory concentration against Streptococcus pyogenes penicillin sensitive; type: functional
Summary of the method: (§1)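 Agar dilution per NCCLS protocol with doubling dilutions from 128 to 0.008 mg/L, incubated at 37 °C. Strains came from an in-house culture collection. MIC reported in mg/L.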

Mus musculus [4] = test: In vivo antibacterial activity against Staphylococcus aureus after intravenous administration (5 mg/kg) in mice using (MTT) mouse thigh test
Mus musculus [5] = test: In vivo antibacterial activity against Staphylococcus aureus after intravenous administration (10 mg/kg) in mice using (MTT) mouse thigh test
Enterococcus faecalis = test: In vitro minimum inhibitory concentration against Enterococcus faecalis; type: functional; summary of the method: as §1
[6] = In vivo antibacterial activity against Staphylococcus aureus after intravenous administration (5 mg/kg) in mice using (MTT) mouse thigh test
Staphylococcus aureus [7] = test: In vivo antibacterial activity against Staphylococcus aureus after intravenous administration (10 mg/kg) in mice using (MTT) mouse thigh test

Compound	MIC (Staphylococcus aureus [1])	MIC (Staphylococcus aureus [2])	MIC (Staphylococcus aureus [3])	MIC (Streptococcus pyogenes)	Activity (Mus musculus [4])	Activity (Mus musculus [5])	MIC (Enterococcus faecalis)	Activity [6]	Activity (Staphylococcus aureus [7])
CC(=O)NC[C@H]1CN(c2ccc(N3CCOCC3)c(F)c2)C(=O)O1 [LINEZOLID]	0.5 µg/mL (≈ 1.48 µM)	1 µg/mL (≈ 2.96 µM)	0.5 µg/mL (≈ 1.48 µM)	1 µg/mL (≈ 2.96 µM)	0.05	1.4	–	–	–
O=C([C@@H](O)CO)N1CC=C(c2ccc(N3C[C@H](COc4ccon4)OC3=O)cc2F)CC1	0.5 µg/mL (≈ 1.12 µM)	0.5 µg/mL (≈ 1.12 µM)	0.25 µg/mL (≈ 0.559 µM)	0.5 µg/mL (≈ 1.12 µM)	–	–	1 µg/mL (≈ 2.24 µM)	0.63	1.04
CS(=O)(=O)C[C@@H](O)C(=O)N1CC=C(c2c(F)cc(N3C[C@H](COc4ccon4)OC3=O)cc2F)CC1	0.25 µg/mL (≈ 0.474 µM)	0.25 µg/mL (≈ 0.474 µM)	0.25 µg/mL (≈ 0.474 µM)	0.5 µg/mL (≈ 0.948 µM)	–	–	0.5 µg/mL (≈ 0.948 µM)	1.02	1.42
O=C1O[C@@H](COc2ccncn2)CN1c1ccc(C2=CCOCC2)c(F)c1	2 µg/mL (≈ 5.39 µM)	2 µg/mL (≈ 5.39 µM)	1 µg/mL (≈ 2.69 µM)	4 µg/mL (≈ 10.8 µM)	–	–	4 µg/mL (≈ 10.8 µM)	0.23	0.34
C[C@H](O)C(=O)N1CC=C(c2c(F)cc(N3C[C@H](COc4ccon4)OC3=O)cc2F)CC1	0.5 µg/mL (≈ 1.11 µM)	0.5 µg/mL (≈ 1.11 µM)	0.5 µg/mL (≈ 1.11 µM)	1 µg/mL (≈ 2.23 µM)	–	–	1 µg/mL (≈ 2.23 µM)	0.64	1.16
O=C([C@@H](O)CO)N1CC=C(c2ccc(N3C[C@H](COc4cnsn4)OC3=O)cc2F)CC1	0.13 µg/mL (≈ 0.28 µM)	0.13 µg/mL (≈ 0.28 µM)	0.06 µg/mL (≈ 0.129 µM)	0.13 µg/mL (≈ 0.28 µM)	–	–	0.25 µg/mL (≈ 0.538 µM)	0.42	1.11
O=C(C(CO)Cn1cncn1)N1CC=C(c2c(F)cc(N3C[C@H](COc4ccon4)OC3=O)cc2F)CC1 (stereo not given in full)	1 µg/mL (≈ 1.89 µM)	1 µg/mL (≈ 1.89 µM)	0.5 µg/mL (≈ 0.943 µM)	1 µg/mL (≈ 1.89 µM)	–	–	2 µg/mL (≈ 3.77 µM)	0.25	0.5
O=C1O[C@@H](COc2ccccn2)CN1c1ccc(C2=CCOCC2)c(F)c1	1 µg/mL (≈ 2.7 µM)	1 µg/mL (≈ 2.7 µM)	0.5 µg/mL (≈ 1.35 µM)	2 µg/mL (≈ 5.4 µM)	–	–	2 µg/mL (≈ 5.4 µM)	0	0.15
